Measurements from ChEMBL document CHEMBL1949635, “Discovery of AMG 853, a CRTH2 and DP Dual Antagonist” (ACS Med Chem Lett, 2011).
The source made the active and inactive calls. The calls are words filed in the database; no cut-off is given here.

What was measured:
[1] = molecular target: T1, Prostaglandin D2 receptor 2 (Homo sapiens, UniProt Q9Y5Y4); assay: Displacement of [3H]-PGD2 from human CRTH2 receptor expressed in human HEK293 cells by scintillation counter in presence of 0.5% bovine serum albumin; assay type: cell-based
T1 sequence (Q9Y5Y4 whole entry): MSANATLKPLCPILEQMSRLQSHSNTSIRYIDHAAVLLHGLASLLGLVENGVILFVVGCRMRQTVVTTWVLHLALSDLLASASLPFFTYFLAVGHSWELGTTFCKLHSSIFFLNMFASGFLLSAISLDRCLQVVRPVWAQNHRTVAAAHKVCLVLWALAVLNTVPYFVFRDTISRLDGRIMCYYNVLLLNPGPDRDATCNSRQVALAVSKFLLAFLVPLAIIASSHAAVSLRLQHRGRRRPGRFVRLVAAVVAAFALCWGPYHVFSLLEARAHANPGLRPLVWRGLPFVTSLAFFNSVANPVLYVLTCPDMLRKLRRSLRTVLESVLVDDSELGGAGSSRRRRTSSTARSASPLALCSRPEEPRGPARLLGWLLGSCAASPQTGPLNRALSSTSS

[2] = molecular target: T1, Prostaglandin D2 receptor 2; assay: Displacement of [3H]-PGD2 from human CRTH2 receptor expressed in human HEK293 cells by scintillation counter in presence of 50% human plasma; assay type: cell-based
[3] = molecular target: T2, Prostaglandin D2 receptor (Homo sapiens, UniProt Q13258); assay: Displacement of [3H]-PGD2 from human Prostanoid DP receptor expressed in human HEK293 cells by scintillation counter in presence of 50% human plasma; assay type: cell-based
T2 sequence (Q13258 whole entry): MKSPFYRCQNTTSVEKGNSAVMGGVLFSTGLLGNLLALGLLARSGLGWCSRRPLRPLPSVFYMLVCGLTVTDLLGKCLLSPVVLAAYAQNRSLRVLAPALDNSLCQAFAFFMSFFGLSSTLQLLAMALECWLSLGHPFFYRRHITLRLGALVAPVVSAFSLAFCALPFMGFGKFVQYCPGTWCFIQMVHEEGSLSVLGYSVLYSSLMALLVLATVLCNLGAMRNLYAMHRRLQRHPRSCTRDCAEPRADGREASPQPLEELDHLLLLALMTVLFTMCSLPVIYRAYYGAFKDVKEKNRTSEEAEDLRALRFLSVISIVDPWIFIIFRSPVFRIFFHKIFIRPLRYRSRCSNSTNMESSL
Procedure, shortened: (§1)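 [3H]-PGD2 incubated with HEK-293 cells stably expressing human DP, with increasing compound concentrations; binding buffer held 0.5% BSA or 50% human plasma. Means of three experiments, standard deviation ±30%.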

[4] = molecular target: T2, Prostaglandin D2 receptor; assay: Displacement of [3H]-PGD2 from human Prostanoid DP receptor expressed in human HEK293 cells by scintillation counter in presence of 0.5% bovine serum albumin; assay type: cell-based; procedure, shortened: as §1
Cavia porcellus [5] = assay: Inhibition of PGD2-induced airway constriction in guinea pig model at 0.1 to 10 mg/kg, sc administered 4 hrs prior to aerosolized PGD2 challenge; assay type: functional, organism-based
Procedure, shortened: (§2)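 Guinea pigs dosed sc 4 h before exposure to aerosolized PGD2 (0.6 mg/mL). Airway resistance recorded as Penh (enhanced pause) in response to the challenge. n = 4 animals per group.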

[6] = Volume of distribution at steady state in cynomolgus monkey; assay type: ADME, organism-based, Macaca fascicularis; details: in vivo, read-out: Vdss
[7] = Antagonist activity at guinea pig Prostanoid DP receptor in whole blood by cAMP assay; assay type: functional; details: Cavia porcellus
[8] = Plasma concentration in guinea pig at 0.3 mg/kg, sc after 4 hrs; assay type: ADME, organism-based, Cavia porcellus; parameters: dose 0.3 mg/kg, route subcutaneous
Procedure, shortened: (§3)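 Guinea pig plasma drug levels taken 4 h after sc dosing, in the PGD2 aerosol airway-constriction study; n = 4 animals per group.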

[9] = Oral bioavailability in dog at 2 mg/kg; assay type: ADME, organism-based, Canis lupus familiaris; details: in vivo
[10] = Plasma concentration in guinea pig at 1 mg/kg, sc after 4 hrs; assay type: ADME, organism-based, Cavia porcellus; parameters: dose 1 mg/kg, route subcutaneous; procedure, shortened: as §3
[11] = Oral bioavailability in cynomolgus monkey at 2 mg/kg; assay type: ADME, organism-based, Macaca fascicularis; details: in vivo
[12] = Mean residence time in rat; assay type: ADME, organism-based; details: in vivo
[13] = Clearance in cynomolgus monkey at 0.5 mg/kg, iv; assay type: ADME, organism-based, Macaca fascicularis; parameters: dose 0.5 mg/kg, route intravenous; details: in vivo
[14] = Oral bioavailability in rat at 2 mg/kg; assay type: ADME, organism-based; details: in vivo
[15] = Inhibition of CYP450; assay type: ADME
[16] = Volume of distribution at steady state in dog; assay type: ADME, organism-based, Canis lupus familiaris; details: in vivo, read-out: Vdss
[17] = Plasma concentration in guinea pig at 3 mg/kg, sc after 4 hrs; assay type: ADME, organism-based, Cavia porcellus; parameters: dose 3 mg/kg, route subcutaneous; procedure, shortened: as §3
[18] = Volume of distribution at steady state in rat; assay type: ADME, organism-based; details: in vivo, read-out: Vdss
[19] = Plasma concentration in guinea pig at 0.1 mg/kg, sc after 4 hrs; assay type: ADME, organism-based, Cavia porcellus; parameters: dose 0.1 mg/kg, route subcutaneous; procedure, shortened: as §3
[20] = Clearance in dog at 0.5 mg/kg, iv; assay type: ADME, organism-based, Canis lupus familiaris; parameters: dose 0.5 mg/kg, route intravenous; details: in vivo
[21] = Mean residence time in cynomolgus monkey; assay type: ADME, organism-based, Macaca fascicularis; details: in vivo
[22] = Plasma concentration in guinea pig at 10 mg/kg, sc after 4 hrs; assay type: ADME, organism-based, Cavia porcellus; parameters: dose 10 mg/kg, route subcutaneous; procedure, shortened: as §3
[23] = Clearance in rat at 0.5 mg/kg, iv; assay type: ADME, organism-based; parameters: dose 0.5 mg/kg, route intravenous; details: in vivo
[24] = Mean residence time in dog; assay type: ADME, organism-based, Canis lupus familiaris; details: in vivo
Cavia porcellus [25] = assay: Inhibition of PGD2-induced airway constriction in guinea pig model at 0.3 to 10 mg/kg, sc administered 4 hrs prior to aerosolized PGD2 challenge; assay type: functional, organism-based; procedure, shortened: as §2

Structure (SMILES) | IC50 [1] [nM] | IC50 [2] [nM] | IC50 [3] [nM] | IC50 [4] [nM] | other results
O=C(O)Cc1ccc(Oc2ccc(C(=O)NC3CCC3)cc2NS(=O)(=O)c2ccc(Cl)cc2)c(Cl)c1 | 6 | 12 | 85 | 16 | 
CCCCNC(=O)c1ccc(Oc2ccc(CC(=O)O)cc2OC)c(NS(=O)(=O)c2c(Cl)cccc2Cl)c1 |  |  |  | > 10000 | 
CC(C)(C)NC(=O)c1ccc(Oc2ccc(CC(=O)O)cc2Cl)c(NS(=O)(=O)c2ccc(Cl)cc2Cl)c1 | 5 | 12 | 230 | 15 | 
CCCCNC(=O)c1ccc(Oc2ccc(CC(=O)O)cc2C)c(NS(=O)(=O)c2ccc(Cl)cc2Cl)c1 | 3 | 26 | 230 | 6 | 
CCCCNC(=O)c1ccc(Oc2ccc(CC(=O)O)cc2OC)c(NS(=O)(=O)c2cccc(Cl)c2Cl)c1 |  |  | 2340 | 520 | 
CCCCNC(=O)c1ccc(Oc2ccc(CC(=O)O)cc2OC)c(NS(=O)(=O)c2cc(Cl)cc(Cl)c2)c1 |  |  | > 10000 | 930 | 
CCCCNC(=O)c1ccc(Oc2ccc(CC(=O)O)cc2OC)c(NS(=O)(=O)c2ccc(Cl)cc2Cl)c1 |  |  |  |  | Kb [7]: 82 nM; concentration at 4 h [8]: 117 nM; concentration at 4 h [10]: 152 nM; concentration at 4 h [17]: 688 nM; inhibition (Cavia porcellus [25]): Active; concentration at 4 h [22]: 939 nM
CC(C)(C)NC(=O)c1ccc(Oc2ccc(CC(=O)O)cc2Cl)c(NS(=O)(=O)c2ccc(Cl)cc2)c1 | 9 | 15 | 450 | 46 | 
COc1cc(CC(=O)O)ccc1Oc1ccc(C(=O)NC2CC2)cc1NS(=O)(=O)c1ccc(Cl)cc1Cl |  |  | 1030 |  | 
CCCCNC(=O)c1ccc(Oc2ccc(CC(=O)O)cc2F)c(NS(=O)(=O)c2ccc(Cl)cc2Cl)c1 | 7 | 110 | 440 | 30 | 
CCCCNC(=O)c1ccc(Oc2ccc(CC(=O)O)cc2Cl)c(NS(=O)(=O)c2ccc(Cl)cc2Cl)c1 | 6 | 90 | 1330 | 8 | 
CCCCNC(=O)c1ccc(Oc2ccc(CC(=O)O)cc2OC)c(NS(=O)(=O)c2ccc(C(F)(F)F)cc2Cl)c1 |  |  | 190 | 21 | 
CCCCNC(=O)c1ccc(Oc2ccc(CC(=O)O)cc2C#N)c(NS(=O)(=O)c2ccc(Cl)cc2Cl)c1 | 18 | 210 |  | 310 | 
CCCCNC(=O)c1ccc(Oc2ccc(CC(=O)O)cc2OC)c(NS(=O)(=O)c2cc(Cl)ccc2Cl)c1 |  |  | 3640 | 50 | 
CCCCNC(=O)c1ccc(Oc2ccc(CC(=O)O)cc2OC)c(NS(=O)(=O)c2ccc(Cl)c(Cl)c2)c1 |  |  | 120 | 21 | 

Further lines, with some results ahead:

IC50 [1] [nM] | IC50 [2] [nM] | IC50 [3] [nM] | IC50 [4] [nM] | Structure (SMILES) | other results
25 | 53 | 42 | 20 | O=C(O)Cc1cc(F)c(Oc2ccc(C(=O)NC3CCC3)cc2NS(=O)(=O)c2ccc(OC(F)(F)F)cc2Cl)cc1F | 
5 | 19 | 210 | 9 | O=C(O)Cc1ccc(Oc2ccc(C(=O)NC3CCC3)cc2NS(=O)(=O)c2ccc(Cl)cc2Cl)c(Cl)c1 | 
4 | 13 | 45 | 13 | COc1cc(CC(=O)O)ccc1Oc1ccc(C(=O)NC2CCC2)cc1NS(=O)(=O)c1ccc(C(F)(F)F)cc1Cl | 
 |  | 35 | 4 | CC(C)(C)NC(=O)c1ccc(Oc2cc(F)c(CC(=O)O)cc2Cl)c(NS(=O)(=O)c2ccc(C3CC3)cc2Cl)c1 [VIDUPIPRANT] | inhibition (Cavia porcellus [5]): Active; Vd [6]: 0.97 L/kg; Kb [7]: 5 nM; concentration at 4 h [8]: 40 nM; bioavailability [9]: 100%; concentration at 4 h [10]: 77 nM; bioavailability [11]: 79%; MRT [12]: 3.9 h; clearance [13]: 16 mL/min/kg; bioavailability [14]: 87%; inhibition (INH) [15]: Not Active; Vd [16]: 2.72 L/kg; concentration at 4 h [17]: 222 nM; Vd [18]: 0.71 L/kg; concentration at 4 h [19]: 32 nM; clearance [20]: 15 mL/min/kg; MRT [21]: 1 h; concentration at 4 h [22]: 1400 nM; clearance [23]: 3.17 mL/min/kg; MRT [24]: 3 h
 |  | 600 | 7 | CCCCNC(=O)c1ccc(Oc2cc(F)c(CC(=O)O)cc2F)c(NS(=O)(=O)c2ccc(Cl)cc2Cl)c1 | 
7 | 25 | 220 | 14 | O=C(O)Cc1ccc(Oc2ccc(C(=O)NC3CC3)cc2NS(=O)(=O)c2ccc(Cl)cc2Cl)c(Cl)c1 | 
5 | 8 | 19 | 10 | O=C(O)Cc1cc(Cl)c(Oc2ccc(C(=O)NC3CCC3)cc2NS(=O)(=O)c2ccc(OC(F)(F)F)cc2Cl)cc1F | 
9 | 19 |  | 14 | CC(C)(C)NC(=O)c1ccc(Oc2cc(F)c(CC(=O)O)cc2Cl)c(NS(=O)(=O)c2ccc(OC(F)(F)F)cc2Cl)c1 | 
13 | 41 | 22 | 9 | O=C(O)Cc1cc(F)c(Oc2ccc(C(=O)NC3CCC3)cc2NS(=O)(=O)c2ccc(C(F)(F)F)cc2Cl)cc1F | 
